Test results reported in ChEMBL document CHEMBL3259675, “Novel N-substituted sophoridinol derivatives as anticancer agents” (Eur J Med Chem, 2014).
pIC50: −log10 of the molar value.

How the values were obtained:
[1] = tested on: HepG2; assay: Cell cycle arrest in human HepG2 cells assessed as accumulation at G0/G1 phase at 10 ug/ml after 24 hrs by FACS flow cytometric analysis (reference value: 2 %); assay type: functional; details: HepG2, 24 h
Procedure, shortened: (§1)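 HepG2 cells exposed to 0, 2.5, 5 or 10 µg/ml for 24 h, then harvested. Fixed in 70% ethanol and held at −20 °C. Cell-cycle distribution determined by flow cytometry, with untreated cells as control.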

[2] = tested on: HepG2; assay: Antiproliferative activity against human HepG2 cells assessed as growth inhibition at 10 ug/ml after 48 hrs by MTT assay; assay type: functional; details: HepG2, 48 h
Procedure, shortened: (§2)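 Cell lines from ATCC, grown in MEM-EBSS with 10% FBS and 1% penicillin-streptomycin at 37 °C, 5% CO2. Seeded at 4000 cells/well, left 24 h, then exposed to a concentration series for 48 h. Growth read by MTT. Percent inhibition was computed at each concentration and IC50 derived from it. Triplicate determinations, reported as mean SD.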

[3] = tested on: HCT-116; assay: Antiproliferative activity against human HCT116 cells assessed as growth inhibition after 48 hrs by MTT assay; assay type: functional, cell-based; details: HCT-116, 48 h; procedure, shortened: as §2
[4] = tested on: NCI-H1299; assay: Antiproliferative activity against human NCI-H1299 cells assessed as growth inhibition after 48 hrs by MTT assay; assay type: functional, cell-based; details: NCI-H1299, 48 h; procedure, shortened: as §2
[5] = tested on: HepG2; assay: Antiproliferative activity against human HepG2 cells assessed as growth inhibition after 48 hrs by MTT assay; assay type: functional, cell-based; details: HepG2, 48 h; procedure, shortened: as §2
[6] = tested on: HepG2; assay: Cell cycle arrest in human HepG2 cells assessed as accumulation at G0/G1 phase at 2.5 ug/ml after 24 hrs by FACS flow cytometric analysis (reference value: 2 %); assay type: functional; details: HepG2, 24 h; procedure, shortened: as §1
[7] = tested on: Mus musculus; assay: Toxicity in mouse assessed as body weight at 250 to 1000 mg/kg, ig; assay type: organism-based; design: dose 250-1000 mg/kg, route intragastric; details: in vivo, po
[8] = tested on: KB; assay: Antiproliferative activity against human KB cells assessed as growth inhibition after 48 hrs by MTT assay; assay type: functional, cell-based; procedure, shortened: as §2
[9] = tested on: MCF7; assay: Antiproliferative activity against human MCF7 cells assessed as growth inhibition after 48 hrs by MTT assay; assay type: functional, cell-based; details: MCF7, 48 h; procedure, shortened: as §2
[10] = tested on: Mus musculus; assay: Toxicity in mouse at 250 to 1000 mg/kg, ig; assay type: organism-based; design: dose 250-1000 mg/kg, route intragastric; details: in vivo, po
Procedure, shortened: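 Single-dose toxicity in mice: compound given intragastrically at 250, 500 or 1000 mg/kg, with deaths monitored.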

[11] = Antiproliferative activity against human U87 cells assessed as growth inhibition after 48 hrs by MTT assay; assay type: functional, cell-based, U-87MG ATCC; details: U-87 MG; procedure, shortened: as §2
[12] = tested on: HepG2; assay: Cell cycle arrest in human HepG2 cells assessed as accumulation at G0/G1 phase at 5 ug/ml after 24 hrs by FACS flow cytometric analysis (reference value: 2 %); assay type: functional; details: HepG2, 24 h; procedure, shortened: as §1

COC(=O)CCC[C@@H]1[C@H]2CCCN3CCC[C@H](CN1Cc1ccc(Cl)cc1)[C@@H]23
inhibition at 10 µg/mL [1]: 8.5% | inhibition at 10 µg/mL [2]: 97.6% | pIC50 [3]: 5.34 | pIC50 [4]: 5.39 | pIC50 [5]: 5.39 | inhibition at 2.5 µg/mL [6]: 6.3% | Activity [7]: Non-toxic | pIC50 [8]: 5.21 | pIC50 [9]: 4.70 | Activity [10]: Non-toxic | pIC50 [11]: 4.90 | inhibition at 5 µg/mL [12]: 11.8%
